Results reported in publication PMC3313489 (European journal of lipid science and technology : EJLST, 2011).

Test system: Human neuroblastoma SH-SY5Y cells
Experiment: Cell viability, resazurin reduction
Assay type: cell-based
Details: 10 μM (printed for AA), 72 h, Figure 4C

Structure (SMILES)	degeneration of the cells
CCCCC/C=C\C/C=C\C/C=C\C/C=C\CCCC(=O)O [Arachidonic acid]	99 ± 0.1%
CCCCC[C@H](O)/C=C/[C@H]1[C@H](O)CC(=O)[C@@H]1C/C=C\CCCC(=O)O [Prostaglandin E2]	34 ± 4.0%
CCCCC[C@H](O)/C=C/[C@@H]1[C@@H](C/C=C\CCCC(=O)O)[C@@H](O)C[C@H]1O [Prostaglandin F2α]	19 ± 5.6%

Same assay, conditions: 200 μM, 24 h exposure; listed as ARA

Structure (SMILES)	effect on cell viability (in words)
CCCCCCCCCCCCCCCCCCCC(=O)O [Arachidic acid]	no effect on cell viability

Biological target: T1, PMPMEase (Homo sapiens, UniProt P23141)
T1 sequence (P23141 18-567): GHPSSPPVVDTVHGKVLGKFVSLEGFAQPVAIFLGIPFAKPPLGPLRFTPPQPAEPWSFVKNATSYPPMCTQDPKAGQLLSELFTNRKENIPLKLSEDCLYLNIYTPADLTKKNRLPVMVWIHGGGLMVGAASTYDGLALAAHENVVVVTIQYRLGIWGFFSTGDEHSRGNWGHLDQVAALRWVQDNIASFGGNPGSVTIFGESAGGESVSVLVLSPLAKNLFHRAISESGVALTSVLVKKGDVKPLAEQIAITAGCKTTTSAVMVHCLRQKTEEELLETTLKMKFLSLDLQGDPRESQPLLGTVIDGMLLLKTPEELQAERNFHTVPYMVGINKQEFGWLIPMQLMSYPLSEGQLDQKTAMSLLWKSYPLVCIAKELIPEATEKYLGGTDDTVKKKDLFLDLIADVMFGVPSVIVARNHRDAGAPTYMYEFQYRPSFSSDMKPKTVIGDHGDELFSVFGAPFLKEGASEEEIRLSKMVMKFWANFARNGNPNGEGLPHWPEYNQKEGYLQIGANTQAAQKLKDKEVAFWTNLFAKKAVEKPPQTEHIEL
Experiment: PMPMEase activity in lysates of FFA-treated SH-SY5Y cells
Assay type: cell-based
Details: DMSO-induced degenerated cells, non-specific cytotoxic agent
How it was run: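 SH-SY5Y cells were seeded in 24-well plates at 5 × 10^5 and exposed to fatty acids (0–200 μM) or DMSO for 24 h, then lysed in medium with Triton X-100. Lysate was incubated at 37 °C with RD-PNB in 100 mM Tris-HCl, pH 7.4. Reactions were stopped with methanol on ice and spun, and product was measured by RP-HPLC (UV 260 nm). Means ± S.E.M.; ANOVA with Dunnett's test.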

Structure (SMILES)	loss of PMPMEase enzyme activity in degenerated cells
C[S+](C)[O-] [DMSO, dimethylsulfoxide]	49 ± 3%

Biological target: T2, PMPMEase (Sus scrofa, UniProt Q29550)
T2 sequence (Q29550 19-566): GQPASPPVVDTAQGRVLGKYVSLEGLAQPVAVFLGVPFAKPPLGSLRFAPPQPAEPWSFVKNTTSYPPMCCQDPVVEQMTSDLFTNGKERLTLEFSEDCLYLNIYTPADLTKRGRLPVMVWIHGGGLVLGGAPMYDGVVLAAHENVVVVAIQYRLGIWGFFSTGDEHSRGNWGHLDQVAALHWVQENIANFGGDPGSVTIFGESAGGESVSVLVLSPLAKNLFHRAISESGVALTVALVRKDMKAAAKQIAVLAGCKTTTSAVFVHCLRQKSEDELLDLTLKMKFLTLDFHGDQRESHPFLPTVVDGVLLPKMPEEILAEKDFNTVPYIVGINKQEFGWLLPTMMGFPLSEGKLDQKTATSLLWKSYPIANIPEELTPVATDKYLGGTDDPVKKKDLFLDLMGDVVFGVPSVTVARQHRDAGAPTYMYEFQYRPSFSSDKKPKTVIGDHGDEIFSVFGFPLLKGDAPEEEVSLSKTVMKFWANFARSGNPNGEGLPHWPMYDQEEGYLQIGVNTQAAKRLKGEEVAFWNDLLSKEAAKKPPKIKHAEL
Experiment: PMPMEase enzyme assay with RD-PNB substrate
Assay type: biochemical, porcine
Details: not given

IC50	Ki	Structure (SMILES)
> 1000 µM	> 28 µM	CCCCCCCCCCCCCCCCCCCC(=O)O [Arachidic acid]
6.6 µM	–	CCCCC/C=C\C/C=C\C/C=C\C/C=C\CCCC(=O)O [Arachidonic acid]
> 1000 µM	> 28 µM	CCCCCCCCCC(=O)O [Decanoic acid]
130 µM	–	CC/C=C\C/C=C\C/C=C\C/C=C\C/C=C\C/C=C\CCC(=O)O [Docosahexaenoic acid]
12 µM	–	CC/C=C\C/C=C\C/C=C\C/C=C\C/C=C\CCCC(=O)O [Eicosapentaenoic acid]
> 1000 µM	> 28 µM	CCCCCCCC/C=C/CCCCCCCC(=O)O [Elaidic acid]
> 1000 µM	> 28 µM	CCCCCCCC/C=C\CCCCCCCCCCCC(=O)O [Erucic acid]
64 µM	1.8 µM	CCCCC/C=C\C/C=C\CCCCCCCC(=O)O [Linoleic acid]
100 µM	2.8 µM	CCCCCCCCCCCCCC(=O)O [Myristic acid]
63 µM	1.8 µM	CCCC/C=C\CCCCCCCC(=O)O [Myristoleic acid]
> 1000 µM	> 28 µM	CCCCCCCC(=O)O [Octanoic acid]
53 µM	1.5 µM	CCCCCCCC/C=C\CCCCCCCC(=O)O [Oleic acid]
> 1000 µM	> 28 µM	CCCCCCCCCCCCCCCC(=O)O [Palmitic acid]
37 µM	1 µM	CCCCCC/C=C\CCCCCCCC(=O)O [Palmitoleic acid]
> 1000 µM	> 28 µM	CCCCC[C@H](O)/C=C/[C@H]1C=CC(=O)[C@@H]1CCCCCCC(=O)O [Prostaglandin A1]
420 µM	–	CCCCC[C@H](O)/C=C/[C@H]1C=CC(=O)[C@@H]1C/C=C\CCCC(=O)O [Prostaglandin A2]
580 µM	–	CCCCC[C@H](O)/C=C/C1=C(CCCCCCC(=O)O)C(=O)CC1 [Prostaglandin B1]
> 1000 µM	–	CCCCC[C@H](O)/C=C/[C@H]1[C@H](O)CC(=O)[C@@H]1CCCCCCC(=O)O [Prostaglandin E1]
> 1000 µM	–	CCCCC[C@H](O)/C=C/[C@H]1[C@H](O)CC(=O)[C@@H]1C/C=C\CCCC(=O)O [Prostaglandin E2]
> 1000 µM	> 28 µM	CCCCC[C@H](O)/C=C/[C@@H]1[C@@H](C/C=C\CCCC(=O)O)[C@@H](O)C[C@H]1O [Prostaglandin F2α]
> 1000 µM	> 28 µM	CCCCCCCCCCCCCCCCCC(=O)O [Stearic acid]

Structure (SMILES)	IC50	Ki
CC/C=C\C/C=C\C/C=C\CCCCCCCC(=O)O [Linolenic acid]	22 µM	–

Same assay, conditions: from IC50 values, AA as comparator

decrease in PMPMEase inhibitory potency relative to AA	Structure (SMILES)
over 63 fold	CCCCC[C@H](O)/C=C/[C@H]1C=CC(=O)[C@@H]1C/C=C\CCCC(=O)O [Prostaglandin A2]
> 150 fold	CCCCC[C@H](O)/C=C/[C@H]1[C@H](O)CC(=O)[C@@H]1C/C=C\CCCC(=O)O [Prostaglandin E2]

Same assay, conditions: purified PMPMEase 5 μg, RD-PNB 1 mM, 37°C, pH 7.4

Ki	Structure (SMILES)
6.5 µM	CCCCCCCCCCCC(=O)O [Lauric acid]
> 28 µM	CCCCC[C@H](O)/C=C/[C@@H]1[C@@H](CCCCCCC(=O)O)[C@H](O)C[C@H]1O [Prostaglandin F1β]

Same assay, conditions: purified PMPMEase 5 μg, RD-PNB 1 mM, 15 min pre-incubation, 37°C, pH 7.4

IC50	Structure (SMILES)
230 µM	CCCCCCCCCCCC(=O)O [Lauric acid]
> 1000 µM	CCCCC[C@H](O)/C=C/[C@@H]1[C@@H](CCCCCCC(=O)O)[C@H](O)C[C@H]1O [Prostaglandin F1β]
